Results on 21 compounds are retold here after ChEMBL document CHEMBL4177693, “Design, synthesis, and biological evaluation of thieno[2,3-d]pyrimidine derivatives as novel dual c-Met and VEGFR-2 kinase inhibitors” (Bioorg Med Chem, 2017).

In one assay the test system is BaF3. Nature of the assay: Antiproliferative activity against mouse BAF3 cells harboring […] at 1 uM after 72 hrs by CCK-8 assay relative to control. Format: functional. As to conditions: BaF3, 72 h. A digest of the protocol: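 Murine BaF3 cells expressing TPR-Met (c-Met-dependent) were plated in RPMI 1640 with 10% FBS. Serial compound dilutions or 0.1% DMSO were added the following day, and cells were incubated a further 72 h before CCK-8 read-out. IC50 was fitted by nonlinear regression; single-point percent inhibition was tested at 1 μM.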
Background: Tetrazolium dyes change colour on reduction, which living cells bring about.

Assay [1] concerns HUVEC. Nature of the assay: Antiproliferative activity against human VEGF-stimulated HUVEC cells at 1 uM after 120 hrs by CCK-8 assay relative to control. Format: functional. A digest of the protocol: (§1)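 HUVECs were plated in human endothelial serum-free medium. The next day, serial dilutions of compound or 0.1% DMSO vehicle were added, with 60 ng/mL recombinant human VEGF to drive proliferation for 120 h. Viability was read by CCK-8. IC50 came from nonlinear regression; percent inhibition was also scored at a single 1 μM concentration.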

Assay [2] concerns HUVEC. As to the kind of experiment: Antiproliferative activity against human VEGF-stimulated HUVEC after 120 hrs by CCK-8 assay. Type of assay: functional, cell-based. A digest of the protocol:
as §1

For the compound `Cc1c(C(=O)NCCS(C)(=O)=O)sc2ncnc(Oc3ccc(NC(=O)C4(C(=O)Nc5ccc(F)cc5)CC4)cc3F)c12`, the inhibition at 1 µM in the assay with BaF3 stood at 96%; in the assay with HUVEC [1], 79.5%. Moreover, inhibition in the assay on HUVEC [2] was half-maximal at 86 nM (IC50).

`Cc1c(C(=O)NCCC(C)C)sc2ncnc(Oc3ccc(NC(=O)C4(C(=O)Nc5ccc(F)cc5)CC4)cc3F)c12`: the inhibition at 1 µM in the assay with BaF3 turned out to be 86.6%; in the assay on HUVEC [1], 27.5%.

For `Cc1c(C(=O)O)sc2ncnc(Oc3ccc(NC(=O)C4(C(=O)Nc5ccc(F)cc5)CC4)cc3F)c12`, the inhibition at 1 µM worked out at 2.13% in the assay with BaF3 and 8.72% in the assay with HUVEC [1].

Consider `COCCNC(=O)c1sc2ncnc(Oc3ccc(NC(=O)C4(C(=O)Nc5ccc(F)cc5)CC4)cc3F)c2c1C`, for which the inhibition at 1 µM in the assay with BaF3 was found to be 90.9%; in the assay on HUVEC [1], 68.9%. In the assay with HUVEC [2], this compound displayed an IC50 of 139 nM.

In the case of `COc1cc2nccc(Oc3ccc(NC(=O)C4(C(=O)Nc5ccc(F)cc5)CC4)cc3)c2cc1OC` [CABOZANTINIB], the inhibition at 1 µM with BaF3 amounted to 97.7%; in the assay with HUVEC [1], 72.8%.

As to `Cc1c(C(=O)N(C)C)sc2ncnc(Oc3ccc(NC(=O)C4(C(=O)Nc5ccc(F)cc5)CC4)cc3F)c12`, the values for the inhibition at 1 µM with BaF3 and with HUVEC [1] were 60% and 24.4%, respectively.

As to `Cc1c(C(=O)Nc2ccc(F)cc2)sc2ncnc(Oc3ccc(NC(=O)C4(C(=O)Nc5ccc(F)cc5)CC4)cc3F)c12`, the inhibition at 1 µM in the assay with BaF3 was determined as 26.7%; in the assay with HUVEC [1], 32.9%.

For the compound `COC(=O)c1sc2ncnc(Oc3ccc(NC(=O)C4(C(=O)Nc5ccc(F)cc5)CC4)cc3F)c2c1C`, the inhibition at 1 µM stood at 18.1% with BaF3 and 4.56% in the assay with HUVEC [1].

With `Cc1c(C(=O)NCC#N)sc2ncnc(Oc3ccc(NC(=O)C4(C(=O)Nc5ccc(F)cc5)CC4)cc3F)c12`, the inhibition at 1 µM with BaF3 was 92.6%; with HUVEC [1], 66.7%. Also, 123 nM corresponded to half-maximal inhibition in the assay on HUVEC [2] (IC50).

For `Cc1c(C(=O)NCCN2CCOCC2)sc2ncnc(Oc3ccc(NC(=O)C4(C(=O)Nc5ccc(F)cc5)CC4)cc3F)c12`, the inhibition at 1 µM amounted to 95.4% in the assay with BaF3 and 73.6% with HUVEC [1]. The compound also displayed an IC50 in the assay with HUVEC [2] of 89 nM.

As to `CCOC(=O)c1sc2ncnc(Oc3ccc(NC(=O)C4(C(=O)Nc5ccc(F)cc5)CC4)cc3F)c2c1C`, the inhibition at 1 µM worked out at 16.4% in the assay with BaF3 and 12.7% with HUVEC [1].

Regarding `Cc1c(C(=O)NCCN2CCCC2)sc2ncnc(Oc3ccc(NC(=O)C4(C(=O)Nc5ccc(F)cc5)CC4)cc3F)c12`, the values for the inhibition at 1 µM in the assay with BaF3 and in the assay with HUVEC [1] were 88.2% and 29.7%, respectively.

Take `COCCCNC(=O)c1sc2ncnc(Oc3ccc(NC(=O)C4(C(=O)Nc5ccc(F)cc5)CC4)cc3F)c2c1C`: the inhibition at 1 µM in the assay with BaF3 came out at 88.6%; in the assay with HUVEC [1], 33.3%.

For `CC(=O)N1CCN(C(=O)c2sc3ncnc(Oc4ccc(NC(=O)C5(C(=O)Nc6ccc(F)cc6)CC5)cc4F)c3c2C)CC1`, the inhibition at 1 µM stood at 61% in the assay on BaF3 and 23.8% in the assay with HUVEC [1].

For the compound `Cc1c(C(=O)N2CCCCC2)sc2ncnc(Oc3ccc(NC(=O)C4(C(=O)Nc5ccc(F)cc5)CC4)cc3F)c12`, the inhibition at 1 µM came to 20.3% in the assay on BaF3 and 10.5% in the assay with HUVEC [1].

Regarding `Cc1c(C(=O)NCCCN2CCOCC2)sc2ncnc(Oc3ccc(NC(=O)C4(C(=O)Nc5ccc(F)cc5)CC4)cc3F)c12`, the inhibition at 1 µM with BaF3 is 92.8%; with HUVEC [1], 61.3%. It took 153 nM to reach half-maximal inhibition in the assay with HUVEC [2] (IC50).

`Cc1c(C(=O)NC2CC2)sc2ncnc(Oc3ccc(NC(=O)C4(C(=O)Nc5ccc(F)cc5)CC4)cc3F)c12`: the inhibition at 1 µM was 26.6% in the assay with BaF3 and 13.7% with HUVEC [1].

As for `Cc1c(C(=O)N2CCCC2)sc2ncnc(Oc3ccc(NC(=O)C4(C(=O)Nc5ccc(F)cc5)CC4)cc3F)c12`, the values for the inhibition at 1 µM with BaF3 and in the assay on HUVEC [1] were 31.1% and 15.8%, respectively.

Turning to `Cc1c(C(=O)N2CCOCC2)sc2ncnc(Oc3ccc(NC(=O)C4(C(=O)Nc5ccc(F)cc5)CC4)cc3F)c12`, the values for the inhibition at 1 µM in the assay on BaF3 and with HUVEC [1] were 61.5% and 10.8%, respectively.

For the compound `Cc1c(C(=O)OCc2ccccc2)sc2ncnc(Oc3ccc(NC(=O)C4(C(=O)Nc5ccc(F)cc5)CC4)cc3F)c12`, the inhibition at 1 µM was 10.5% in the assay on BaF3 and 6.17% in the assay with HUVEC [1].

Turning to `Cc1c(C(=O)N2CCSCC2)sc2ncnc(Oc3ccc(NC(=O)C4(C(=O)Nc5ccc(F)cc5)CC4)cc3F)c12`, the values for the inhibition at 1 µM with BaF3 and in the assay on HUVEC [1] were 23% and 15.5%, respectively.

The term inhibition denotes the change of the read-out against control, counted positive when it falls. Lower therefore signals a response near the control. As a reminder, the IC50 is the concentration that inhibits the measured activity by half. Low values mean greater potency in that assay, high ones weaker potency in that assay.
